Where only a bound is given, the exact number is not on record here.

The record followed here is ChEMBL document CHEMBL4312035, “Preliminary SAR and biological evaluation of potent HIV-1 protease inhibitors with pyrimidine bases as novel P2 ligands to enhance activity against DRV-resistant HIV-1 variants” (Eur J Med Chem, 2020).

Data set [1] can be described thus: Cytotoxicity against human 293T cells measured after 24 hrs by CCK8 assay. It is filed as cell-based. The settings on record: HEK-293T cells. Summed up:
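293T cells plated at 20 000 per well and cultured 24 h before drug addition; exposure 24 h, then CCK-8 added and absorbance read at 450 nm after 2 h at room temperature. Run in triplicate; mean ± 1 SD from three independent experiments.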

In the next data set the target is Protease (Human immunodeficiency virus 1, UniProt Q9YQ12). Put plainly: Inhibition of HIV1 protease expressed in Escherichia coli using Arg-Glu (EDANS)-Ser-Gln-Asn-Tyr-Pro-Ile-Val-Gln-Lys(DABCYL)-Arg as substrate preincubated for 20 to 30 mins followed by substrate addition and measured for 10 mins by FRET assay. In a few lines:
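Recombinant HIV-1 protease, purified from E. coli. Buffer: 0.1 M sodium acetate, 1 M NaCl, 1 mM EDTA, 1 mM DTT, 2% DMSO, 1 mg/mL BSA, pH 4.7. Inhibitor dissolved in DMSO. Excitation 340 nm, emission 490 nm, recorded about 10 min. Run in triplicate; IC50 as mean ± 1 SD from three independent experiments.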

Data set [2] relates to Human immunodeficiency virus 1. Briefly: Antiviral activity against VSV-G pseudotyped HIV1 transfected in human 293T cells co-transfected with NL4-3 HIV1 supernatant infected in human SupT1 cells treated with compound for 48 hrs assessed as inhibition of viral infection at 100 nM after 48 hrs by luciferase assay (reference value: 0 %). It is filed as functional. To be noted: Human immunodeficiency virus 1, 48 h.

For data set [3], the system named is Human immunodeficiency virus 1. Put plainly: Antiviral activity against VSV-G pseudotyped HIV1 transfected in human 293T cells co-transfected with NL4-3 HIV1 supernatant infected in human SupT1 cells treated with compound for 48 hrs assessed as inhibition of viral infection at 10 uM after 48 hrs by luciferase assay (reference value: 0 %). The format is functional. The settings on record: Human immunodeficiency virus 1, 48 h.

For data set [4], the system named is Human immunodeficiency virus 1. Put plainly: Antiviral activity against wild-type HIV1 NL4-3 infected in human SupT1 cells infected with […] after 48 hrs by luciferase reporter assay. The format is functional, organism-based. The settings on record: Human immunodeficiency virus 1, NL4-3, 48 h.
Data set [5] relates to Human immunodeficiency virus 1. Briefly: Antiviral activity against darunavir-resistant HIV1 NL4-3 infected in human […] after 48 hrs by luciferase reporter assay. The format is functional, organism-based. To be noted: Human immunodeficiency virus 1, NL4-3, 48 h. Background: In a reporter assay the amount or activity of a reporter protein is the signal.
Data set [6] has as its system Human immunodeficiency virus 1. Briefly: Ratio of EC50 for antiviral activity against darunavir-resistant HIV1 NL4-3 infected in human SupT1 cells infected with supernatants from virus-infected human TZM-bl cells to EC50 for antiviral activity against wild-type HIV1 NL4-3 infected in human SupT1 cells infected with supernatants from virus-infected human TZM-bl cells. The format is functional.

Chain of Protease (Q9YQ12 whole entry): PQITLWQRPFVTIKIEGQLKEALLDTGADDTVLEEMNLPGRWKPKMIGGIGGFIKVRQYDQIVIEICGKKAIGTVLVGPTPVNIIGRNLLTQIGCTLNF

The term CC50 denotes the concentration giving 50% cytotoxicity. The low end stands for harm at low concentration, the high end for better tolerance by the cells. For orientation: IC50 means the concentration that gives 50% inhibition. High values mean weaker potency in that assay, low ones greater potency in that assay. On to `Cc1cn(CC(=O)N[C@@H](Cc2ccccc2)[C@H](O)CN(CC(C)C)S(=O)(=O)c2ccc(N)cc2)c(=O)nc1N`, for which the CC50 at 24 h in data set [1] was over 100000 nM. Besides, the midpoint of inhibition on Protease, the IC50, lay at 375 nM.

`Cc1cn(CC(=O)N[C@@H](Cc2ccccc2)[C@H](O)CN(CC(C)C)S(=O)(=O)c2ccc([N+](=O)[O-])cc2)c(=O)nc1N`: the CC50 at 24 h in data set [1] was over 100000 nM. On Protease, the IC50 came to 1190 nM.

The term inhibition denotes the percentage by which the read-out fell short of the control. As to `Cc1ccnc2c1NC(=O)c1cccnc1N2C1CC1` [NEVIRAPINE], the inhibition at 0.1 µM in data set [2] lay in the range of 76 to 77%.

As for `CC(C)CN(C[C@@H](O)[C@H](Cc1ccccc1)NC(=O)Cn1cc(CO)c(=O)[nH]c1=O)S(=O)(=O)c1ccc([N+](=O)[O-])cc1`, the CC50 at 24 h in data set [1] was over 100000 nM. Also, the midpoint of inhibition against Protease, the IC50, lay at 405 nM.

By EC50 is commonly meant the concentration that produces a half-maximal response. A high value points to weaker potency. `CC(C)CN(C[C@@H](O)[C@H](Cc1ccccc1)NC(=O)O[C@H]1CO[C@H]2OCC[C@H]21)S(=O)(=O)c1ccc(N)cc1` yielded a CC50 at 24 h in data set [1] of over 100000 nM. The inhibition at 10 µM in data set [3] amounted to 83.2%. The concentration for a half-maximal effect (EC50) in data set [4] came out at 6 nM; in data set [5], 100 nM.

On to `COc1ccc(S(=O)(=O)N(CC(C)C)C[C@@H](O)[C@H](Cc2ccccc2)NC(=O)Cn2cc(C)c(=O)[nH]c2=O)cc1`, for which, in data set [1], the cytotoxic concentration (CC50) at 24 h was over 100000 nM. The same compound displayed a half-inhibitory concentration (IC50) at Protease of 2.78 nM. Also, the inhibition at 10 µM in data set [3] was 72.7%. The EC50 worked out at 2500 nM in data set [4] and 2870 nM in data set [5]. For the same compound, the “Ratio EC50” value in data set [6] was 1.15.

In data set [1], `CC(C)CN(C[C@@H](O)[C@H](Cc1ccccc1)NC(=O)Cn1cc(F)c(N)nc1=O)S(=O)(=O)c1ccc([N+](=O)[O-])cc1` registered a 50% cytotoxic concentration (CC50) at 24 h of over 100000 nM. The same compound displayed a half-maximal inhibitory concentration (IC50) at Protease of 482 nM.

In data set [1], `CC(C)CN(C[C@@H](O)[C@H](Cc1ccccc1)NC(=O)Cn1cccnc1=O)S(=O)(=O)c1ccc([N+](=O)[O-])cc1` yielded a 50% cytotoxic concentration (CC50) at 24 h of over 100000 nM. The same compound registered a 50% inhibitory concentration (IC50) against Protease of 245 nM.

As for `COc1ccc(S(=O)(=O)N(CC(C)C)C[C@@H](O)[C@H](Cc2ccccc2)NC(=O)Cn2ccc(N)nc2=O)cc1`, the 50% cytotoxic concentration (CC50) at 24 h in data set [1] was over 100000 nM. Moreover, the IC50 at Protease is 9.04 nM. In data set [3], the inhibition at 10 µM is 33.2%.

In data set [1], `CC(C)CN(C[C@@H](O)[C@H](Cc1ccccc1)NC(=O)Cn1cc(F)c(=O)[nH]c1=O)S(=O)(=O)c1ccc(N)cc1` displayed a CC50 at 24 h of 8800 nM. At Protease, this compound had a half-inhibitory concentration (IC50) of 16.3 nM. Also, the inhibition at 10 µM in data set [3] came out at 63%.

For `CC(C)CN(C[C@@H](O)[C@H](Cc1ccccc1)NC(=O)Cn1cc(CO)c(=O)[nH]c1=O)S(=O)(=O)c1ccc(N)cc1`, the half-maximal cytotoxic concentration (CC50) at 24 h in data set [1] is over 100000 nM. Also, the midpoint of inhibition against Protease, the IC50, lay at 241 nM.

Turning to `CC(C)CN(C[C@@H](O)[C@H](Cc1ccccc1)NC(=O)Cn1ccc(N)nc1=O)S(=O)(=O)c1ccc(N)cc1`, the CC50 at 24 h in data set [1] is over 100000 nM. The half-maximal inhibitory concentration (IC50) on Protease was determined as 153 nM.

`COc1ccc(S(=O)(=O)N(CC(C)C)C[C@@H](O)[C@H](Cc2ccccc2)NC(=O)Cn2cc(F)c(=O)[nH]c2=O)cc1` returned a cytotoxic concentration (CC50) at 24 h in data set [1] of over 100000 nM. Besides, half-maximal inhibition on Protease (IC50) required 1.95 nM. Moreover, in data set [3], the inhibition at 10 µM stood at 83.2%. Also, the inhibition at 0.1 µM in data set [2] came out at 51%. Also, the EC50 came to 1070 nM in data set [4] and 2700 nM in data set [5]. In addition, in data set [6], the “Ratio EC50” value worked out at 2.52.

`CC(C)CN(C[C@@H](O)[C@H](Cc1ccccc1)NC(=O)Cn1ccc(=O)[nH]c1=O)S(=O)(=O)c1ccc([N+](=O)[O-])cc1` came in with a CC50 at 24 h in data set [1] of over 100000 nM. In addition, on Protease, the half-maximal inhibitory concentration (IC50) worked out at 20.1 nM. Also, the inhibition at 10 µM in data set [3] amounted to 51%.

As to `Cc1cn(CC(=O)N[C@@H](Cc2ccccc2)[C@H](O)CN(CC(C)C)S(=O)(=O)c2ccc([N+](=O)[O-])cc2)c(=O)[nH]c1=O`, the CC50 at 24 h in data set [1] was over 100000 nM. Further, half-maximal inhibition on Protease (IC50) was put at 44.3 nM.

`CC(C)CN(C[C@@H](O)[C@H](Cc1ccccc1)NC(=O)Cn1ccc(N)nc1=O)S(=O)(=O)c1ccc([N+](=O)[O-])cc1` showed a 50% cytotoxic concentration (CC50) at 24 h in data set [1] of over 100000 nM. The compound also returned an IC50 against Protease of 411 nM.

Regarding `COc1ccc(S(=O)(=O)N(CC(C)C)C[C@@H](O)[C@H](Cc2ccccc2)NC(=O)Cn2cc(F)c(N)nc2=O)cc1`, in data set [1], the cytotoxic concentration (CC50) at 24 h is over 100000 nM. The compound further showed an IC50 against Protease of 36 nM.

In turn, `CC(C)CN(C[C@@H](O)[C@H](Cc1ccccc1)NC(=O)Cn1ccc(=O)[nH]c1=O)S(=O)(=O)c1ccc(N)cc1` registered a 50% cytotoxic concentration (CC50) at 24 h in data set [1] of over 100000 nM. In addition, half-maximal inhibition against Protease (IC50) was put at 20.1 nM. The inhibition at 10 µM in data set [3] was 48.4%.

In data set [1], `CC(C)CN(C[C@@H](O)[C@H](Cc1ccccc1)NC(=O)Cn1cc(F)c(=O)[nH]c1=O)S(=O)(=O)c1ccc([N+](=O)[O-])cc1` had a CC50 at 24 h of 32400 nM. The compound further yielded an IC50 against Protease of 27.6 nM. Also, the inhibition at 10 µM in data set [3] was 32.8%.

For the compound `Cc1cn(CC(=O)N[C@@H](Cc2ccccc2)[C@H](O)CN(CC(C)C)S(=O)(=O)c2ccc(N)cc2)c(=O)[nH]c1=O`, the CC50 at 24 h in data set [1] is over 100000 nM. This compound yielded a concentration for half-maximal inhibition (IC50) at Protease of 19.7 nM. For the same compound, the inhibition at 10 µM in data set [3] was 54%.

As to `CC(C)CN(C[C@@H](O)[C@H](Cc1ccccc1)NC(=O)Cn1cccnc1=O)S(=O)(=O)c1ccc(N)cc1`, the CC50 at 24 h in data set [1] was over 100000 nM. The compound also showed a half-maximal inhibitory concentration (IC50) against Protease of 126 nM.

In data set [1], `COc1ccc(S(=O)(=O)N(CC(C)C)C[C@@H](O)[C@H](Cc2ccccc2)NC(=O)Cn2ccc(=O)[nH]c2=O)cc1` came in with a CC50 at 24 h of over 100000 nM. The compound also showed an IC50 at Protease of 2.53 nM. Moreover, in data set [3], the inhibition at 10 µM is 81%. Moreover, the inhibition at 0.1 µM in data set [2] was 68%. The EC50 stood at 270 nM in data set [4] and 590 nM in data set [5]. The “Ratio EC50” value in data set [6] is listed as 2.19.

Take `COc1ccc(S(=O)(=O)N(CC(C)C)C[C@@H](O)[C@H](Cc2ccccc2)NC(=O)Cn2cc(C)c(N)nc2=O)cc1`: in data set [1], the 50% cytotoxic concentration (CC50) at 24 h was over 100000 nM. The compound also had an IC50 against Protease of 147 nM.

The compound `COc1ccc(S(=O)(=O)N(CC(C)C)C[C@@H](O)[C@H](Cc2ccccc2)NC(=O)Cn2cccnc2=O)cc1` gave a CC50 at 24 h in data set [1] of over 100000 nM. Moreover, on Protease, the 50% inhibitory concentration (IC50) came to 10.3 nM. In addition, the inhibition at 10 µM in data set [3] came to 50.3%.

Consider `CC(C)CN(C[C@@H](O)[C@H](Cc1ccccc1)NC(=O)Cn1cc(F)c(N)nc1=O)S(=O)(=O)c1ccc(N)cc1`, for which the CC50 at 24 h in data set [1] is over 100000 nM. Besides, half-maximal inhibition on Protease (IC50) required 105 nM.

`COc1ccc(S(=O)(=O)N(CC(C)C)C[C@@H](O)[C@H](Cc2ccccc2)NC(=O)Cn2cc(CO)c(=O)[nH]c2=O)cc1`: in data set [1], the CC50 at 24 h is over 100000 nM. On Protease, this compound displayed a 50% inhibitory concentration (IC50) of 9.07 nM. For the same compound, the inhibition at 10 µM in data set [3] amounted to 59.8%.
